Measured values published in paper PMC11044220 (ACS Omega, 2024).

How the values were obtained:
[1] = test system: HepG2 cells; assay: Cell cycle analysis by flow cytometry; type: cell-based, human; conditions: for percentage of cells at the G1 phase: IC50 concentration (4.23 μM), control 50.7%
Summary of the method: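 HepG2 cells were treated for 48 h with 4.23 μM test compound, alongside untreated controls. DNA content was analysed by FACS to give the percentage of cells in G1, S and G2/M. The pre-G1 fraction was scored as the apoptotic (DNA-fragmented) population. Fold changes were expressed relative to the untreated control.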

[2] = target: EGFR-TK (Homo sapiens, UniProt P00533); assay: EGFR-TK enzyme assay; type: biochemical
Sequence of EGFR-TK (P00533 25-1210): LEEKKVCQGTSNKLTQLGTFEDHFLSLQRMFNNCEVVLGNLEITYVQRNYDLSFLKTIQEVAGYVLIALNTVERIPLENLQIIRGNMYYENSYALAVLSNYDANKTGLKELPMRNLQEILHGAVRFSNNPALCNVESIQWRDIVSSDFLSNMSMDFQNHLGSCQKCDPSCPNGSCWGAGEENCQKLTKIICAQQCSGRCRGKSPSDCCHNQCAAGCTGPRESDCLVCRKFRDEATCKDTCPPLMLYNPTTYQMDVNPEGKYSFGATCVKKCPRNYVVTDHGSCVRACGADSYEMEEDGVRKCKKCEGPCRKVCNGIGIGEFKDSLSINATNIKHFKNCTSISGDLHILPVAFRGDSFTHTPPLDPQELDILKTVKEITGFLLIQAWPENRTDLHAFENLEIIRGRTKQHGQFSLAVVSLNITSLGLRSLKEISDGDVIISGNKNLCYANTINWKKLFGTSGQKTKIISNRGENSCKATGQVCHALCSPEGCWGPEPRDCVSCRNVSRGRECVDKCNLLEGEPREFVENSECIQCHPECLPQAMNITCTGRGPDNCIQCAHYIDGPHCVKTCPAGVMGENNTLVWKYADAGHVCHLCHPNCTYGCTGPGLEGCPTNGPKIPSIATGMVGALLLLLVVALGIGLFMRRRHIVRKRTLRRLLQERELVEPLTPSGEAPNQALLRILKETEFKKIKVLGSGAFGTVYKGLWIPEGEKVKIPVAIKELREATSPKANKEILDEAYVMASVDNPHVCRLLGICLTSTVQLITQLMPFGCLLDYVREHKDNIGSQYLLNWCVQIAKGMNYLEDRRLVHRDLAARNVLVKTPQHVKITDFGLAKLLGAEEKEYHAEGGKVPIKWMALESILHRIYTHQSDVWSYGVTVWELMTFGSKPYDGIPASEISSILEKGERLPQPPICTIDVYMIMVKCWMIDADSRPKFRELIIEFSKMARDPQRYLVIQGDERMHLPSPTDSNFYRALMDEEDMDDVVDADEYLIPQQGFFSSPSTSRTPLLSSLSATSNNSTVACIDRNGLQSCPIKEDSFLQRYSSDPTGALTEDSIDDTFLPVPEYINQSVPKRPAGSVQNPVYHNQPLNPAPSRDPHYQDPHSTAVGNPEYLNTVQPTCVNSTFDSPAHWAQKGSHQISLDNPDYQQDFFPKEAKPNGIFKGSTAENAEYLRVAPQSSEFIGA

[3] = test system: HepG2 cells; assay: Annexin V-FITC/PI dual staining apoptosis assay; type: cell-based, human
[4] = test system: HepG2 cells; assay: Mitochondrial membrane potential; type: cell-based, human; conditions: HepG2, 48 h, 4.23 μM (IC50 concentration)
Summary of the method: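 Whole HepG2 cells were incubated with 4.23 μM test compound for 48 h, then labelled with a green fluorescent mitochondrial dye. The percentage of cells with depolarised mitochondrial membranes was measured and expressed as fold relative to untreated HepG2 cells.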

[5] = test system: p53; assay: qRT-PCR for apoptotic markers: p53; type: cell-based
[6] = test system: Bax; assay: qRT-PCR for apoptotic markers: Bax; type: cell-based
[7] = test system: Bcl2; assay: qRT-PCR for apoptotic markers: Bcl2; type: cell-based
[8] = test system: HepG2 liver cancer cell line; conditions: read-out: IC50 (μM) HepG2, MTT assay, mean of three independent replicates ± SE

Row | SMILES | percentage of cells at the G1 phase ([1]; HepG2, 48 h) [%] | IC50 [2] [µM] | cells at the pre-G1 phase ([1]; HepG2, 48 h, IC50 concentration, control 2.5%) [%] | cell cycle arrest at the G1 phase, fold compared to untreated HepG2 control ([1]; HepG2, IC50 concentration) [fold] | total apoptotic cells (early and late apoptosis and necrosis) ([3]; HepG2, 48 h, IC50 concentration (4.23 μM), control 2.5%) [%] | ratio of both early and late apoptosis ([3]; HepG2, IC50 concentration, control 0.7%) [%] | decrease of MMP level, fold compared with untreated control HepG2 [4] [fold] | p53 level, fold change compared with no treatment control [5] [fold] | Bax level, fold change compared with no treatment control [6] [fold] | Bcl2 level, fold change [7] [fold] | IC50 [8] [µM]
1 | O=C(NN=C(c1ccccc1)c1ccccc1)/C(=C/c1ccc(F)cc1)NC(=O)c1ccccc1 [compound 5, (Z)-N-(3-(2-(Diphenylmethylene)hydrazinyl)-1-(4-fluorophenyl)-3-oxoprop-1-en-2-yl)benzamide] | 64.2 |  |  |  |  |  |  |  |  |  | 
2 | O=C1/C(=C/c2ccc(F)cc2)N=C(c2ccccc2)N1c1ccc(S(=O)(=O)Nc2ncccn2)cc1 [compound 6, (Z)-4-(4-(4-Fluorobenzylidene)-5-oxo-2-phenyl-4,5-dihydro-1H-imidazol-1-yl)-N-(pyrimidin-2-yl)benzenesulfonamide] | 64.2 | 0.13 | 55.5 | 1.28 | 55.5 | 44.8 | 2.84 | 4.7 | 3.7 | 0.38 | 
3 | O=C1NN(c2ccccc2)C(c2ccccc2)=N/C1=C\c1ccc(F)cc1 [compound 7, (Z)-5-(4-Fluorobenzylidene)-2,3-diphenyl-1,2-dihydro-1,2,4-triazin-6(5H)-one] |  |  |  |  |  |  |  |  |  |  | 5.89 ± 0.19
